This is an account of results in ChEMBL document CHEMBL1212820, “Novel hinge binder improves activity and pharmacokinetic properties of BRAF inhibitors” (J Med Chem, 2010).

SMILES strings stand for the structures.

Data set [1] can be described thus: Selectivity index, ratio of GI50 for human WM1361 cells to GI50 for human WM266.4.
Data set [2] is described as follows: Growth inhibition of human WM266.4 cells expressing BRAF V600E mutant after 5 days by SRB assay. Format: functional. The settings on record: WM 266-4, 120 h. The method, boiled down: (§1)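 Antiproliferative SRB assay in WM266.4 (BRAF mutant), WM1361 (NRAS mutant) and D24 (BRAF/NRAS wild-type) melanoma cells, with GI50 derived from the assay.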
The nature of data set [3]: Ratio of Cmax in BALB/cAnNCrl mouse to GI50 for human WM266.4 cells.
The target in data set [4] is T1, Serine/threonine-protein kinase B-raf (Homo sapiens, UniProt P15056, V600E). Kind of data set: Inhibition of B-Raf V600E mutant. The method, boiled down:
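Enzymatic IC50 determined in vitro against purified V600E BRAF.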

A short description of data set [5]: Growth inhibition of human WM1361 cells expressing NRAS mutant after 5 days by SRB assay. Format: functional. The settings on record: WM1361, 120 h. The procedure, abridged: as §1
Background: In SRB staining, fixed cells bind dye roughly in proportion to their protein.

The nature of data set [6]: Tmax in BALB/cAnNCrl mouse at 10 mg/kg, po. The conditions noted are these: in vivo.
Data set [7] can be described thus: Half life in BALB/cAnNCrl mouse at 10 mg/kg, po. The settings on record: in vivo.
The nature of data set [8]: Selectivity index, ratio of GI50 for human WM1361 cells to GI50 for human WM266.4 cells. The class given is functional. The method, boiled down: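 GI50 values from the SRB proliferation assay, expressed relative to the GI50 in WM266.4 (BRAF mutant) cells.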
The target of data set [9] is T1, Serine/threonine-protein kinase B-raf. Kind of data set: Inhibition of BRAF V600E mutant-mediated ERK phosphorylation in human WM266.4 cells. The class given is cell-based. The method, boiled down:
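Cellular IC50 for inhibition of phosphoERK formation.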

The nature of data set [10]: Oral bioavailability in BALB/cAnNCrl mouse at 10 mg/kg. The conditions noted are these: in vivo.
Data set [11] is described as follows: Growth inhibition of D24 after 5 days by SRB assay. The class given is functional. The method, boiled down: as §1
Data set [12] is described as follows: Cmax in BALB/cAnNCrl mouse at 10 mg/kg, po. The conditions noted are these: in vivo.

T1 sequence (P15056 2-766 V600E limits assumed): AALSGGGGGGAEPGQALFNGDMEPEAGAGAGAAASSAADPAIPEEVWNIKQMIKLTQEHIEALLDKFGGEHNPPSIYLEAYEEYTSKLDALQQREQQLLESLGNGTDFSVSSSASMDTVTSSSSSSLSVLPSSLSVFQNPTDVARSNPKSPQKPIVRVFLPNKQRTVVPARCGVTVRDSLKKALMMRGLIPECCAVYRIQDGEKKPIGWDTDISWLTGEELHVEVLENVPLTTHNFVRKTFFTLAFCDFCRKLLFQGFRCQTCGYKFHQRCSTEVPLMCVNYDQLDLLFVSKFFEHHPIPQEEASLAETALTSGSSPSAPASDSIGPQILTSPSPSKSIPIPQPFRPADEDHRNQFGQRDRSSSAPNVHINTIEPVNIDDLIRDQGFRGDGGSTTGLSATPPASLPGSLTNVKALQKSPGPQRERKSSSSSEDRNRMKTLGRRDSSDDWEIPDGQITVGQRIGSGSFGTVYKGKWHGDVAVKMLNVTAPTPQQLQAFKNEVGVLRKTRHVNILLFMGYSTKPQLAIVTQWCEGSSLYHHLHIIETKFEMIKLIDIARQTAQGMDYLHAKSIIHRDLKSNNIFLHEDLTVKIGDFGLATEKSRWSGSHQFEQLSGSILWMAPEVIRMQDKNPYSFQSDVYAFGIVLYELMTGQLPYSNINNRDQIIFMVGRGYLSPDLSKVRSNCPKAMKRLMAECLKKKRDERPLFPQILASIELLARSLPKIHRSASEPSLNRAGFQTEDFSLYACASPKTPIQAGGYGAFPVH

By GI50 is commonly meant the concentration at which growth is held to half of that of the control. The IC50 is the concentration at which inhibition is half-maximal. Read a low IC50 as greater potency. As usually defined, the Tmax is the time at which the peak concentration occurs. As a reminder, the half-life is the time needed for the level to fall by half in the phase considered. A word on the bioavailability: it is the share of a dose that reaches the circulation, judged against a reference dose that is usually intravenous. A higher bioavailability goes with good availability. As a reminder, the Cmax is the maximum level reached in the sampled fluid or tissue. For `Cc1ccc(-n2nc(C(C)(C)C)cc2NC(=O)Nc2cccc(Oc3ccnc4[nH]c(=O)cnc34)c2)cc1`, the RatioGI50 in data set [1] turned out to be 130; in [8] it was 60. Further, the GI50 in [2] amounted to 190 nM; in [5], 12000 nM; in data set [11], 26000 nM. The Ratio in data set [3] is listed as 142. Also, the IC50 in data set [4] amounted to 87 nM; in data set [9], 274 nM. Also, in data set [6], the Tmax stood at 0.5 h. In data set [7], this molecule showed a half-life of 4 h. Moreover, the bioavailability in data set [10] amounted to 27%. This molecule also registered a Cmax in data set [12] of 27 µM.
